{"source": "ChEMBL document CHEMBL2311257", "about": "“Synthesis and antioxidant activity of thymol and carvacrol based Schiff bases” (Bioorg Med Chem Lett, 2013)", "assay_type_in_all_cases": "functional", "key": {"[1]": {"tested_on": "Radical scavenging activity", "experiment": "Antioxidant activity assessed as DPPH radical scavenging activity in ethanol solution at 5 ug/mL", "method_in_brief": "(§1)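 Compound dissolved in ethanol, then ethanolic DPPH added. Incubated 30 min in the dark. DPPH decrease read as absorbance at 517 nm against an ethanol blank, with ascorbic acid as reference. % activity = [(A0 − Ai)/A0] × 100, where A0 is absorbance without compound and Ai with compound. IC50 taken from activity across concentrations.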"}, "[2]": {"tested_on": "Radical scavenging activity", "experiment": "Antioxidant activity assessed as DPPH radical scavenging activity in ethanol solution at 25 ug/mL", "method_in_brief": "as §1"}, "[3]": {"tested_on": "Radical scavenging activity", "experiment": "Antioxidant activity assessed as DPPH radical scavenging activity in chloroform solution at 50 ug/mL"}, "[4]": {"tested_on": "Radical scavenging activity", "experiment": "Antioxidant activity assessed as DPPH radical scavenging activity in ethanol solution at 10 ug/mL", "method_in_brief": "as §1"}, "[5]": {"tested_on": "Radical scavenging activity", "experiment": "Antioxidant activity assessed as DPPH radical scavenging activity in ethanol solution at 50 ug/mL", "method_in_brief": "as §1"}, "[6]": {"tested_on": "Radical scavenging activity", "experiment": "Antioxidant activity assessed as DPPH radical scavenging activity in ethanol solution at 100 ug/mL", "method_in_brief": "as §1"}, "[7]": {"tested_on": "Radical scavenging activity", "experiment": "Antioxidant activity assessed as DPPH radical scavenging activity in chloroform solution at 5 ug/mL"}, "[8]": {"tested_on": "Radical scavenging activity", "experiment": "Antioxidant activity assessed as DPPH radical scavenging activity in ethanol solution", "method_in_brief": "as §1"}, "[9]": {"tested_on": "Radical scavenging activity", "experiment": "Antioxidant activity assessed as DPPH radical scavenging activity in chloroform solution at 10 ug/mL"}, "[10]": {"tested_on": "Radical scavenging activity", "experiment": "Antioxidant activity assessed as DPPH radical scavenging activity in chloroform solution"}, "[11]": {"tested_on": "Radical scavenging activity", "experiment": "Antioxidant activity assessed as DPPH radical scavenging activity in chloroform solution at 25 ug/mL"}, "[12]": {"tested_on": "Radical scavenging activity", "experiment": "Antioxidant activity assessed as DPPH radical scavenging activity in chloroform solution at 100 ug/mL"}, "[13]": {"experiment": "Antioxidant activity assessed as ABTS radical scavenging activity at 5 ug/mL", "method_in_brief": "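ABTS radical cation solution diluted in ethanol to an absorbance of 0.7–0.9 at 734 nm, 30 °C. Equal volume added to ethanolic compound solution (5 µg/mL). Absorbance read after 1 min and converted to percent inhibition.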"}}, "note": "The source made the active and inactive calls. No cut-off for these calls is given here.", "data": [{"smiles": "Cc1cc(O)c(C(C)C)cc1/N=C/c1ccc(O)cc1", "values": [{"measurement": "Activity", "setting": "[1]", "value": 24.4, "unit": "%"}, {"measurement": "Activity", "setting": "[2]", "value": 77.1, "unit": "%"}, {"measurement": "Activity", "setting": "[3]", "value": 84.5, "unit": "%"}, {"measurement": "Activity", "setting": "[4]", "value": 51.8, "unit": "%"}, {"measurement": "Activity", "setting": "[5]", "value": 89.8, "unit": "%"}, {"measurement": "Activity", "setting": "[6]", "value": 92.9, "unit": "%"}, {"measurement": "Activity", "setting": "[7]", "value": 26, "unit": "%"}, {"measurement": "IC50", "setting": "[8]", "value": 9.02, "unit": "mg/L"}, {"measurement": "Activity", "setting": "[9]", "value": 50, "unit": "%"}, {"measurement": "IC50", "setting": "[10]", "value": 13.32, "unit": "mg/L"}, {"measurement": "Activity", "setting": "[11]", "value": 70.2, "unit": "%"}, {"measurement": "Activity", "setting": "[12]", "value": 93, "unit": "%"}, {"measurement": "Activity", "setting": "[13]", "value": "Active"}]}, {"smiles": "COc1cc(/C=N/c2cc(C(C)(C)C)c(O)cc2C)cc(OC)c1OC", "values": [{"measurement": "Activity", "setting": "[1]", "value": 25.9, "unit": "%"}, {"measurement": "Activity", "setting": "[2]", "value": 65.4, "unit": "%"}, {"measurement": "Activity", "setting": "[3]", "value": 81.7, "unit": "%"}, {"measurement": "Activity", "setting": "[4]", "value": 44.9, "unit": "%"}, {"measurement": "Activity", "setting": "[5]", "value": 81, "unit": "%"}, {"measurement": "Activity", "setting": "[6]", "value": 84.4, "unit": "%"}, {"measurement": "Activity", "setting": "[7]", "value": 17.3, "unit": "%"}, {"measurement": "IC50", "setting": "[8]", "value": 18.79, "unit": "mg/L"}, {"measurement": "Activity", "setting": "[9]", "value": 45.2, "unit": "%"}, {"measurement": "IC50", "setting": "[10]", "value": 18.6, "unit": "mg/L"}, {"measurement": "Activity", "setting": "[11]", "value": 75.8, "unit": "%"}, {"measurement": "Activity", "setting": "[12]", "value": 91.8, "unit": "%"}, {"measurement": "Activity", "setting": "[13]", "value": "Active"}]}, {"smiles": "Cc1cc(/N=C/c2cc(Br)cc(Br)c2O)c(C(C)C)cc1O", "values": [{"measurement": "Activity", "setting": "[1]", "value": 31.5, "unit": "%"}, {"measurement": "Activity", "setting": "[2]", "value": 72, "unit": "%"}, {"measurement": "Activity", "setting": "[3]", "value": 77.4, "unit": "%"}, {"measurement": "Activity", "setting": "[4]", "value": 47.3, "unit": "%"}, {"measurement": "Activity", "setting": "[5]", "value": 79.3, "unit": "%"}, {"measurement": "Activity", "setting": "[6]", "value": 90.8, "unit": "%"}, {"measurement": "Activity", "setting": "[7]", "value": 28.1, "unit": "%"}, {"measurement": "IC50", "setting": "[8]", "value": 11.97, "unit": "mg/L"}, {"measurement": "Activity", "setting": "[9]", "value": 44.4, "unit": "%"}, {"measurement": "IC50", "setting": "[10]", "value": 18.73, "unit": "mg/L"}, {"measurement": "Activity", "setting": "[11]", "value": 65.8, "unit": "%"}, {"measurement": "Activity", "setting": "[12]", "value": 88.5, "unit": "%"}, {"measurement": "Activity", "setting": "[13]", "value": "Active"}]}]}
